# Where “and” joins values, the source holds several entries; their conditions need not be identical. Equal entries are not always repeated.
# Assays:
# RAW264.7 cells = conditions: LPS-stimulated RAW264.7 cells; cited from earlier work
# MDA-MB-231 cells [1] = test: Scratch wound closure assay; format: cell-based, human; conditions: 100 and 200 μM, 24 hrs post-wounding
# Outline: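 MDA-MB-231 cells were pretreated with graded concentrations of test compound. A scratch wound was then made and medium was replaced with 1% FBS-containing medium. Wound closure was measured at 0 and 24 h post-wounding, with viability checked alongside. Three independent experiments.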
# p38MAPKδ = p38MAPKδ (Homo sapiens, UniProt O15264); test: MAP kinase selectivity assay, p38MAPKδ; format: biochemical
# Sequence of p38MAPKδ (O15264 whole entry): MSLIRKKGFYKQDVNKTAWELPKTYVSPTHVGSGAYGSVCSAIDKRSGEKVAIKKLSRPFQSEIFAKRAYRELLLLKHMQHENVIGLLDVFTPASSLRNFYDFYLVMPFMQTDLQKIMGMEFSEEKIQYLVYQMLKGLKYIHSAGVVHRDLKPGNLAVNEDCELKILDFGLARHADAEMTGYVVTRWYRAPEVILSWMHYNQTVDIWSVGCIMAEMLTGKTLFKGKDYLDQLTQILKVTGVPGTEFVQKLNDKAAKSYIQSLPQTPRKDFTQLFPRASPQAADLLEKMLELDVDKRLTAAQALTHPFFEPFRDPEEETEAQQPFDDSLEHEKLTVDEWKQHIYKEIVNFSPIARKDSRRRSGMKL
# JNK2α2 (C163A) = test: c-Jun phosphorylation in HEK293T cells transfected with JNK2α2; format: cell-based; conditions: 0-100 μM
# Outline: (§1)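 HEK293T cells were transfected with JNK2α2 DRS mutants (Y130A or C163A) or empty pcDNA3 vector and treated with test compound (0–100 μM). Western blots tracked JNK autophosphorylation and c-Jun phosphorylation, compared with non-transfected cells. Results are representative of three independent experiments.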
# [2] = test system: activated JNK1, JNK2 and JNK3; format: biochemical; conditions: read-out: IC50 values; range over JNK1, JNK2 and JNK3; GST-c-Jun 2 μM
# Outline: (§2)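 Activated JNK isoforms phosphorylated GST-c-Jun (1-221) at 2 μM across a dose range of test compound. Dose-response data were fitted to V0 = V00 − V00·i/(i+K50) + V′, where K50 is the half-maximal concentration and V′ is the residual rate at saturating inhibitor.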
# ERK2 pathway = test: ERK pathway specificity in HEK293 cells, EGF induced; format: cell-based; conditions: 100 μM
# Outline: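 HEK293 cells received DMSO or test compound (0-100 μM) for 12 hours. The ERK pathway was then induced with 50 ng EGF for 5-10 minutes and cells were lysed. Lysates were run on 10% SDS-PAGE and western blotted for phospho-ERK and phospho-p90RSK.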
# MDA-MB-231 cells [3] = test: Cell viability monitored during migration and wound assays; format: cell-based, human; conditions: for cell viability during the migration assay: transwell assay, 50 and 100 μM; for cell viability during the wound assay: up to 200 μM
# [4] = test system: JNK pathway in HEK293 cells; test: Western blot of phospho-JNK and phospho-c-Jun in anisomycin-treated HEK293 cells; format: cell-based; conditions: for activation (phosphorylation) of JNK isoforms / phosphorylation of c-Jun (phospho-Ser-63): HEK293, 5-100 μM, 12 hours, then anisomycin
# Outline: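 HEK293 cells were pretreated for 12 hours with DMSO or test compound at 5-100 μM. The JNK pathway was then induced with anisomycin (50-100 nM) for 5-10 minutes before lysis. Western blots detected phospho-JNK and phospho-c-Jun, and an ED50 was estimated.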
# JNK [5] = test: Steady-state kinetic analysis of c-Jun phosphorylation; format: biochemical; conditions: partial competitive inhibition model
# Outline: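 Initial velocities were measured with c-Jun varied at 0.63-20 μM and test compound fixed at several levels (0-50 μM), with saturating MgATP at 0.5 mM. Rates came from linear least-squares fits of product versus time. Double-reciprocal plots were checked for linearity. Data were fitted by nonlinear least squares to a partial competitive inhibition equation.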
# [6] = test system: Akt phosphorylation mediated by JNK2α2; test: Akt phosphorylation at Ser-473 in HEK293T cells transfected with WT-JNK2α2; format: cell-based; conditions: HEK293T transfected with WT-JNK2α2, without anisomycin
# Outline: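 Wild-type JNK2α2 was transfected into HEK293T cells. Cells were exposed to DMSO vehicle or a series of test compound concentrations, with no anisomycin stimulation. Akt activation was followed as phosphorylation at Ser-473.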
# p38MAPKβ = p38MAPKβ (Homo sapiens, UniProt Q15759); test: MAP kinase selectivity assay, p38MAPKβ; format: biochemical
# Sequence of p38MAPKβ (Q15759 whole entry): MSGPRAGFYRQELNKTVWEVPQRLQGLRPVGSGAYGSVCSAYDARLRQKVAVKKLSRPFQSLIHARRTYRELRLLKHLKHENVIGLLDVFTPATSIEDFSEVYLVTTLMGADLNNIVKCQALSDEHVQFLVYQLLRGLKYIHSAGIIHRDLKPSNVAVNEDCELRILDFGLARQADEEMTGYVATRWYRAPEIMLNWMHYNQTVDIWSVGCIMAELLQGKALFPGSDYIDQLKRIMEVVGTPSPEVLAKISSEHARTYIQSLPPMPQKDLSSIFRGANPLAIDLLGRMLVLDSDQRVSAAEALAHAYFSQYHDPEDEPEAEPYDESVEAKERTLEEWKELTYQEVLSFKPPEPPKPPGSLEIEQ
# JNK3 = JNK3 (Homo sapiens, UniProt P53779); test: Phosphorylation of GST-c-Jun; format: biochemical
# Sequence of JNK3 (P53779 whole entry): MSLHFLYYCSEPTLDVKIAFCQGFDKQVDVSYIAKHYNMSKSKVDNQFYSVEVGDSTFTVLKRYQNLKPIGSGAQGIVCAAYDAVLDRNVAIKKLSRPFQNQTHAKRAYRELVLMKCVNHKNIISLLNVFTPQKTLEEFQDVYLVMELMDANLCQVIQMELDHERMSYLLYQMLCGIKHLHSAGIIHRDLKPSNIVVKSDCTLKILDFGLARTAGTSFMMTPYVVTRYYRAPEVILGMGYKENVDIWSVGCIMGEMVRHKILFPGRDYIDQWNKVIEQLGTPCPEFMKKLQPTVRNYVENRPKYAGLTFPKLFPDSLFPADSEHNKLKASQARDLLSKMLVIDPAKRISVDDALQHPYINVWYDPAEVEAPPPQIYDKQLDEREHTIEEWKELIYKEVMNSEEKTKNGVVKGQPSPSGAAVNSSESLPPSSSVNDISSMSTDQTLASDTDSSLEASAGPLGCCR
# Outline: as §2
# WT-MKK4 = WT-MKK4 (Homo sapiens, UniProt P45983); test: Phosphorylation of inactive JNK1 by active MKK4; format: biochemical
# Sequence of WT-MKK4 (P45983 whole entry): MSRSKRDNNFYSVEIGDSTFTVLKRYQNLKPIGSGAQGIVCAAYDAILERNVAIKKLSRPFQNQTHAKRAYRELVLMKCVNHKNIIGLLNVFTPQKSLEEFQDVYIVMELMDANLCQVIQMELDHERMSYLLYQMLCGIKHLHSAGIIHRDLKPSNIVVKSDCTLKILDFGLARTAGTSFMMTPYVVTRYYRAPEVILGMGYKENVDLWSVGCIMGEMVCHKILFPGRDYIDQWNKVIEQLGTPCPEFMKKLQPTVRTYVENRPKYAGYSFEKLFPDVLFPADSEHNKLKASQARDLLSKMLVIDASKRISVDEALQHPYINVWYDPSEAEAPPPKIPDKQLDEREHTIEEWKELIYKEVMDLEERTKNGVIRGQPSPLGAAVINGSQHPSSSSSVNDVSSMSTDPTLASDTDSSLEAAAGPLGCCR
# ERK2 = ERK2 (Homo sapiens, UniProt P28482); test: MAP kinase selectivity assay, ERK2; format: biochemical
# Sequence of ERK2 (P28482 whole entry, species assumed): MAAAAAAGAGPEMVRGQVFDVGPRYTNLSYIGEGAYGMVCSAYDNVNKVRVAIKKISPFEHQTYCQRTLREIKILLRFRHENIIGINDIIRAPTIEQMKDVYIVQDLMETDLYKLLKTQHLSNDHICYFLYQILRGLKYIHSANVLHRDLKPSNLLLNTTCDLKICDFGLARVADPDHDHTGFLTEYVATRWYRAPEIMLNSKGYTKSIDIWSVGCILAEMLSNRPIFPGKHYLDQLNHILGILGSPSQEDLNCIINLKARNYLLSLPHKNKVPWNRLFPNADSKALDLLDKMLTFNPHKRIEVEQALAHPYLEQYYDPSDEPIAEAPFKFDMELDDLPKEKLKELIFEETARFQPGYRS
# MDA-MB-231 cells [7] = test: Transwell chemotactic cell migration assay; format: cell-based, human; conditions: for inhibition of migration: overnight, migration in response to serum
# Outline: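 Chemotactic migration of MDA-MB-231 cells was measured in transwells. Cells were treated overnight with DMSO or test compound at 50 or 100 μM, and viability was monitored. Migrated cells on the membrane underside were stained with crystal violet. Three independent repeats.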
# p38MAPKγ = p38MAPKγ (Homo sapiens, UniProt P53778); test: MAP kinase selectivity assay, p38MAPKγ; format: biochemical
# Sequence of p38MAPKγ (P53778 whole entry): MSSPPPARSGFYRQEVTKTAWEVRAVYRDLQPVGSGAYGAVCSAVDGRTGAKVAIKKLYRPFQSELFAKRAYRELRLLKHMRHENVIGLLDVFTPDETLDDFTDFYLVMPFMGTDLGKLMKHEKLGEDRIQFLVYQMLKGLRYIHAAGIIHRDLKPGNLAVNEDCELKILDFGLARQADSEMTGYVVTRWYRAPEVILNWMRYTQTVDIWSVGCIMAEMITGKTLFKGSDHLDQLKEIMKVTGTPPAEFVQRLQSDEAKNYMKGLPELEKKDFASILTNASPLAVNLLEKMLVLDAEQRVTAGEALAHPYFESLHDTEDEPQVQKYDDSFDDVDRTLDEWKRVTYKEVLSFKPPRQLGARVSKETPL
# WT-MKK7 = WT-MKK7 (Homo sapiens, UniProt P45983); test: Phosphorylation of inactive JNK1 by active MKK7; format: biochemical
# Sequence of WT-MKK7 (P45983 whole entry): as the sequence (P45983 whole entry) above
# JNK2α2 (Y130A) = test: c-Jun phosphorylation in HEK293T cells transfected with JNK2α2; format: cell-based; conditions: 0-100 μM
# Outline: as §1
# JNK2α2 in HEK293T cells = test: Western blot in HEK293T cells transfected with WT-JNK2α2; format: cell-based; conditions: for JNK2α2 autophosphorylation: HEK293T over-expressing JNK2α2, without anisomycin
# Outline: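 HEK293T cells were transfected with wild-type JNK2α2 or empty pcDNA3 vector. They were treated with DMSO or varying test compound concentrations without anisomycin, or with an ATP-competitive reference JNK inhibitor with and without anisomycin. Western blots assessed JNK2α2 autophosphorylation and c-Jun phosphorylation, from which an ED50 was estimated.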
# ERK1 = ERK1 (Homo sapiens, UniProt P27361); test: MAP kinase selectivity assay, ERK1; format: biochemical
# Sequence of ERK1 (P27361 whole entry, species assumed): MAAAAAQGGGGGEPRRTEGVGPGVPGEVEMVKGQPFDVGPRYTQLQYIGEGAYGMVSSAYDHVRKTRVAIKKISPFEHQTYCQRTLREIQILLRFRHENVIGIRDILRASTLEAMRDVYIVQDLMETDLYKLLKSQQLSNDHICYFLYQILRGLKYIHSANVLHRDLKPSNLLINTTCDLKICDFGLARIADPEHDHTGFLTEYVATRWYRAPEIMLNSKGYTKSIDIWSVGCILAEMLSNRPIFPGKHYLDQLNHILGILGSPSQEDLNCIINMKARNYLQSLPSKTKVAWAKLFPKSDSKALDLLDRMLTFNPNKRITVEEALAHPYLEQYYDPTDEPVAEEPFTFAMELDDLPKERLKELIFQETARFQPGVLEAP
# JNK1 = JNK1 (Homo sapiens, UniProt P45983); test: Phosphorylation of GST-c-Jun; format: biochemical
# Sequence of JNK1 (P45983 whole entry): as the sequence (P45983 whole entry) above
# Outline: as §2
# [8] = test system: JNK activity in Jurkat T cells; conditions: cited from earlier work
# JNK [9] = conditions: read-out: in-vitro cell-free IC50; ATP-competitive; cited from earlier work
# GST-JNK1 = conditions: read-out: IC50 for displacing biotinylated pepJIP1 from GST-JNK1; cited from earlier work
compound,measurement,setting,value
COc1cc([C@H]2O[C@H](c3ccc4c(c3)OCO4)[C@H](C)[C@H]2C)ccc1O[C@H](C)[C@@H](O)c1ccc2c(c1)OCO2 [saucerneol F],nitric oxide (NO) production,RAW264.7 cells,inhibits nitric oxide (NO) production in a dose-dependent manner
(−)-zuonin A,wound closure,MDA-MB-231 cells [1],sufficient to inhibit wound closure
same,IC50,p38MAPKδ,> 200000 nM
same,% Inhibition at Saturating (−)-zuonin A (200 μM),p38MAPKδ; 200 μM,10%
same,sensitivity of c-Jun phosphorylation,JNK2α2 (C163A),unresponsive
same,IC50,[2],1700 to 2900 nM
same,phosphorylation of ERK or its protein substrate p-90RSK,ERK2 pathway,no effect
same,cell viability during the migration assay,MDA-MB-231 cells [3],unaffected
same,cell viability during the wound assay,MDA-MB-231 cells [3],unaffected
same,activation (phosphorylation) of JNK isoforms,[4],blunts the activation of the JNK isoforms in cells in a dose-dependent manner
same,phosphorylation of c-Jun (phospho-Ser-63),[4],clearly blunted
same,ED50 for inhibiting JNK phosphorylation,"[4]; HEK293 cells, stimulation by anisomycin",around 25 μM
same,α (factor by which affinity of JNK for c-Jun is weakened),JNK [5],~5
same,β (effect on kcat),JNK [5],1
same,Akt phosphorylation (Ser-473) mediated by JNK2α2,[6],able to inhibit Akt phosphorylation
same,% Inhibition at Saturating (−)-zuonin A (200 μM),p38MAPKβ,15%
same,% Inhibition at Saturating (−)-zuonin A (200 μM),JNK3; 200 μM,73%
same,IC50,JNK3; GST-c-Jun 2 μM,1740 ± 160 nM
same,% Inhibition at Saturating (−)-zuonin A (200 μM),"WT-MKK4; 200 μM, phosphorylation of JNK",77%
same,IC50,WT-MKK4; inhibits the phosphorylation of JNK (inactive JNK1) by MKK4,~1800 nM and 1800 nM
same,IC50,ERK2,> 200000 nM
same,% Inhibition at Saturating (−)-zuonin A (200 μM),ERK2; 200 μM,10%
same,inhibition of migration,MDA-MB-231 cells [7]; 50 μM,approximately 45%
same,inhibition of migration,MDA-MB-231 cells [7]; 100 μM,~80%
same,IC50,p38MAPKγ,> 200000 nM
same,% Inhibition at Saturating (−)-zuonin A (200 μM),p38MAPKγ; 200 μM,10%
same,% Inhibition at Saturating (−)-zuonin A (200 μM),"WT-MKK7; 200 μM, phosphorylation of JNK",50%
same,IC50,WT-MKK7; inhibits the phosphorylation of JNK (inactive JNK1) by MKK7,1990 ± 150 nM
same,sensitivity of c-Jun phosphorylation,JNK2α2 (Y130A),more sensitive
same,JNK2α2 autophosphorylation,JNK2α2 in HEK293T cells,unable to inhibit JNK2α2 autophosphorylation even at a concentration of 100 μM
same,ED50 for phosphorylation of c-Jun mediated by over-expressed JNK2α2,"JNK2α2 in HEK293T cells; HEK293T, without anisomycin",approximately 25 μM
same,IC50,ERK1,> 200000 nM
same,% Inhibition at Saturating (−)-zuonin A (200 μM),ERK1; 200 μM,10%
same,% Inhibition at Saturating (−)-zuonin A (200 μM),JNK1; 200 μM,75%
same,IC50,JNK1; GST-c-Jun 2 μM,1700 ± 260 nM
(+)-zuonin A,cell viability during the migration assay,MDA-MB-231 cells [3],unaffected
same,cell viability during the wound assay,MDA-MB-231 cells [3],unaffected
same,activation (phosphorylation) of JNK isoforms,[4],inhibits neither JNK activation nor c-Jun phosphorylation
same,phosphorylation of c-Jun (phospho-Ser-63),[4],inhibits neither JNK activation nor c-Jun phosphorylation
same,effect on cell migration,MDA-MB-231 cells [7]; 50 and 100 μM,able to mildly suppress cell migration
"Oc1c2ccccc2c2c3c(cccc13)N=N2 [SP600125, reference compound]",ED50 for JNK activity,[8],~10000 nM
same,IC50,JNK [9],40 to 100 nM
same,JNK2α2 phosphorylation in cells stimulated using anisomycin,"JNK2α2 in HEK293T cells; HEK293T over-expressing JNK2α2, with anisomycin",no longer able to inhibit
same,JNK2α2 autophosphorylation,JNK2α2 in HEK293T cells,autophosphorylation was inhibited
O=c1[nH]nc(Sc2ncc([N+](=O)[O-])s2)n1-c1ccc2c(c1)OCCO2 [BI-78D3],IC50,GST-JNK1,500 nM

# From publication PMC6459613 (ACS chemical biology, 2012)
